“And” between values parts separate entries of the source, which are not always exact repeats. Equal values may be shown once.
Assays:
[1] = (§1) Effect on Maxi-K-Mediated outward current in Xenopus laevis oocytes expressing cloned mSlo maxi-K channels at 20 uM; assay type: functional, Oocyte
In short: (§2)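 Two-electrode voltage clamp on Xenopus oocytes expressing cloned mSlo. Steps of 500–750 ms ran from a holding potential of -60 to +140 mV in 20 mV increments, without and with compound at 20 μM in the chamber. Each experiment ended with 10 min of 50 nM iberiotoxin, and that residual current was subtracted. The IbTx-sensitive current is given as % of drug-free control, from at least five oocytes.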

Rattus norvegicus [2] = assay: Neocortical infarct volume after IV administration (2 hr post-MCAO) in 13 rats by method A at the dose 5.0 mg/kg; assay type: functional
In short: (§3)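 Left MCA was permanently occluded by a subtemporal approach in male SHR (240–350 g) under ketamine/xylazine, with temperature kept at 36–38 °C. A single tail-vein bolus was given 2 h after occlusion, in vehicle of 2% DMSO and 98% propylene glycol. At 24 h the brain was perfused with 3% TTC, incubated 30 min at 37 °C and fixed. Neocortical infarct volume (mm3) was measured by planimetry of 2 mm slices and reported as mean (SE) and % reduction versus vehicle.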

Rattus norvegicus [3] = assay: Neocortical infarct volume after IV administration (2 hr post-MCAO) in 9 rats by method A at the dose 0.1 mg/kg; assay type: functional; in short: as §3
Rattus norvegicus [4] = organism: Rattus norvegicus; assay: Electrically stimulated [3H]glutamate release in hippocampal slices; assay type: functional, Hippocampus
In short: (§4)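 Hippocampal wedges (350 μm) from male Sprague–Dawley rats were washed in Krebs buffer with adenosine deaminase. They were loaded with 5 μCi [3H]-glutamate for 30 min at 37 °C, then superfused and collected as 5 min fractions. Release was evoked by field stimulation (35 mA, 10 Hz, 2 ms pulses, 1 min) at fractions 3 (S1) and 13 (S2). Compound was present from 30 min before S2. Data are S2/S1 ratios, analysed by ANOVA with Newman–Keuls.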

Rattus norvegicus [5] = assay: Neocortical infarct volume after IV administration (2 hr post-MCAO) in 13 rats by method A at the dose 10.0 mg/kg; assay type: functional; in short: as §3
Rattus norvegicus [6] = assay: Neocortical infarct volume after IV administration (2 hr post-MCAO) in 13 rats by method A at the dose 1.0 mg/kg; assay type: functional; in short: as §3
[7] = as §1; assay type: functional, Mus musculus, Oocyte; in short: as §2
Rattus norvegicus [8] = assay: Plasma level concentration after IV administration (4.6 mg/kg) in male rats at 0.25 hours; assay type: functional, organism-based
In short: (§5)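 Male Sprague–Dawley rats (ca. 225 g) got a tail-vein bolus of 2 mL/kg. Three animals per group were killed by CO2 at 0.25 and 2 h. Whole brain and blood were taken. Brain homogenates and plasma were extracted with CH3CN and assayed by HPLC with UV detection at 290 nm. Plasma is given in μg/mL and brain in μg/g wet weight, as mean ± SD.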

Rattus norvegicus [9] = assay: Neocortical infarct volume after intraperitoneal administration (2 hr post-MCAO) in 11 rats by method B at the dose level 10(mg/kg).; assay type: functional
In short: (§6)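 Permanent left MCA occlusion in male SHR (240–350 g) under ketamine/xylazine, at 36–38 °C. Compound was given intraperitoneally 2 h after occlusion in 2% DMSO/98% propylene glycol. At 24 h, infarcts were stained with 3% TTC perfusion, slices were cut at 2 mm, and neocortical infarct volume was measured by planimetry. Results are given as mean (SE) and % reduction versus vehicle from the same study.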

Rattus norvegicus [10] = assay: Neocortical infarct volume after intraperitoneal administration (2 hr post-MCAO) in 9 rats by method A at the dose 10 mg/kg
Rattus norvegicus [11] = assay: Neocortical infarct volume after IV administration (2 hr post-MCAO) in 9 rats by method B at the dose 0.1 mg/kg; assay type: functional
Rattus norvegicus [12] = organism: Rattus norvegicus; assay: Electrically stimulated [3H]-glutamate release in hippocampal slices; assay type: functional, Hippocampus; in short: as §4
Rattus norvegicus [13] = assay: Brain level concentration after IV administration (4.6 mg/kg) in male rats at 2 hours; assay type: functional, organism-based; in short: as §5
Rattus norvegicus [14] = assay: Neocortical infarct volume after IV administration (2 hr post-MCAO) in 9 rats by method A at the dose 0.03 mg/kg; assay type: functional; in short: as §3
Rattus norvegicus [15] = assay: Neocortical infarct volume after IV administration (2 hr post-MCAO) in 9 rats by method A at the dose 10.0 mg/kg; Toxic at 10.0% reduction level; conditions: in vivo
Rattus norvegicus [16] = assay: Brain level concentration after IV administration (4.6 mg/kg) in male rats at 0.25 hours; assay type: functional, organism-based; in short: as §5
Rattus norvegicus [17] = assay: Neocortical infarct volume after intraperitoneal administration (2 hr post-MCAO) in 11 rats by method B at the dose level 20(mg/kg).; assay type: functional; in short: as §6
Rattus norvegicus [18] = assay: Plasma level concentration after IV administration (4.6 mg/kg) in male rats at 2 hours; assay type: functional, organism-based; in short: as §5
Rattus norvegicus [19] = assay: Neocortical infarct volume after IV administration (2 hr post-MCAO) in 9 rats by method B at the dose 0.01 mg/kg
[20] = Effect on Maxi-K mediated outward current in Xenopus laevis oocytes expressing cloned mSlo maxi-K channels at 20 uM; assay type: functional, Mus musculus, Oocyte; in short: as §2

Row | Compound | Increase [1] [%] | other results
1 | COc1ccc(Cl)cc1[C@]1(O)C(=O)Nc2cc(C(F)(F)F)ccc21 (stereo in doubt; (-)-7c) | 116 | 
2 | O=C1Nc2cc(C(F)(F)F)ccc2C1(O)c1c(O)ccc2ccccc12 (configuration not stated) | 116 | 
3 | O=C1Nc2cc(C(F)(F)F)ccc2C1(O)c1cc(Cl)ccc1O (racemic) [listing 1 of 2 here] | 131 | Reduction (Rattus norvegicus [2]): 10%; Reduction (Rattus norvegicus [3]): 4%; Control (Rattus norvegicus [4]): 89% and 93%; Reduction (Rattus norvegicus [5]): 4%; Reduction (Rattus norvegicus [6]): 10%
4 | O=C1Nc2cc(C(F)(F)F)ccc2C1(O)c1cc(F)ccc1O (configuration not stated) | 97 | 
5 | CN1CCN(c2ccc(O)c(C3(O)C(=O)Nc4cc(C(F)(F)F)ccc43)c2)CC1 (configuration not stated) | 91 | 
6 | Nc1cc(O)c(C2(O)C(=O)Nc3cc(C(F)(F)F)ccc32)cc1Cl (configuration not stated) |  | Increase [7]: 94%
7 | O=C1Nc2cc(C(F)(F)F)cc(C(F)(F)F)c2C1(O)c1cc(Cl)ccc1O (configuration not stated) | 127 | 
8 | COc1ccc(O)c(C2(O)C(=O)Nc3cc(C(F)(F)F)ccc32)c1 (configuration not stated) | 81 | 
9 | O=C1Nc2ccc(C(F)(F)F)cc2C1(O)c1cc(Cl)ccc1O (configuration not stated) | 108 | 
10 | O=C1Nc2cc(C(F)(F)F)ccc2C1(O)c1cc(Cl)cc(I)c1O (configuration not stated) | 124 | 
11 | O=C1Nc2cc(C(F)(F)F)ccc2C1(O)c1cccc(Cl)c1 (configuration not stated) | 97 | 
12 | O=C1Nc2cc(C(F)(F)F)ccc2C1(O)c1cc(Br)ccc1O (configuration not stated) | 89 | 
13 | O=C1Nc2cccc(C(F)(F)F)c2C1(O)c1cc(Cl)ccc1O (configuration not stated) | 127 | 
14 | Cc1ccc2c(c1)C(O)(c1cc(Cl)ccc1O)C(=O)N2 (configuration not stated) | 100 | 
15 | O=C1Nc2cc(C(F)(F)F)ccc2C1c1cc(Cl)ccc1O (racemic) |  | Concentration (Rattus norvegicus [8]): 3.3 µg/mL; Reduction (Rattus norvegicus [9]): 24%; Reduction (Rattus norvegicus [10]): 26%; Reduction (Rattus norvegicus [11]): 4% and 12%; Control (Rattus norvegicus [12]): 71%; Concentration (Rattus norvegicus [13]): 0.23 µg/g; Reduction (Rattus norvegicus [3]; 0.1 mg/kg): 9% and 0% and 6%; Reduction (Rattus norvegicus [14]): 18%; Toxic (Rattus norvegicus [15]): Toxic; Increase [7]: 164%; Concentration (Rattus norvegicus [16]): 2.4 µg/g; Reduction (Rattus norvegicus [17]): 9%; Concentration (Rattus norvegicus [18]): 0.28 µg/mL; Increase (Rattus norvegicus [19]): -7%
16 | O=C1Nc2cc(C(F)(F)F)ccc2C1(O)c1cc(Cl)c(Cl)cc1O (configuration not stated) | 107 | 
17 | O=C1Nc2ccc(F)cc2C1(O)c1cc(Cl)ccc1O (configuration not stated) | 106 | 
18 | O=C1Nc2cc(C(F)(F)F)ccc2C1(O)c1cc(I)ccc1O (configuration not stated) | 107 | 
19 | O=C1Nc2cc(C(F)(F)F)ccc2C1(O)c1cc(C(F)(F)F)ccc1O (configuration not stated) | 130 | 
20 | O=C1Nc2c(C(F)(F)F)cccc2C1(O)c1cc(Cl)ccc1O (configuration not stated) | 122 | 
21 | Cc1ccc(O)c(C2(O)C(=O)Nc3cc(C(F)(F)F)ccc32)c1 (configuration not stated) | 106 | 

Row | Compound | Increase [1] [%] | other results
22 | O=C1Nc2cc(C(F)(F)F)ccc2[C@@]1(O)c1cc(Cl)ccc1O | 123 | 
23 | O=C1Nc2cc(C(F)(F)F)ccc2C1(O)c1cc(Cl)ccc1O (racemic) [listing 2 of 2 here] |  | Concentration (Rattus norvegicus [8]): 1.2 µg/mL; Concentration (Rattus norvegicus [13]): 0.87 µg/g; Concentration (Rattus norvegicus [16]): 1.34 µg/g; Concentration (Rattus norvegicus [18]): 0.231 µg/mL
24 | O=C1Nc2ccccc2C1c1cc(Cl)ccc1O (configuration not stated) | 139 | 
25 | O=C1Nc2cc(C(F)(F)F)ccc2C1(O)c1ccc(C(F)(F)F)cc1O (configuration not stated) | 108 | 
26 | COc1ccc(Cl)cc1C1C(=O)Nc2cc(C(F)(F)F)ccc21 (configuration not stated) | 110 | 
27 | COc1ccc(Cl)cc1C1(O)C(=O)Nc2cc(C(F)(F)F)ccc21 (racemic) | 120 | 
28 | O=C1Nc2ccccc2C1(O)c1cc(Cl)ccc1O (configuration not stated) | 95 | 
29 | COc1ccc(Cl)cc1[C@]1(O)C(=O)Nc2cc(C(F)(F)F)ccc21 (stereo in doubt; (+)-7c) | 117 | 
30 | COc1ccc(Cl)cc1C1(O)C(=O)Nc2ccc(C(F)(F)F)cc21 (configuration not stated) |  | Increase [20]: 109%
31 | O=C1Nc2cc(C(F)(F)F)ccc2C1(O)c1ccccc1 (configuration not stated) | 87 | 
32 | O=C1Nc2cc(C(F)(F)F)ccc2C1(O)c1cc(Cl)ccc1O (single isomer, unassigned; (-)) | 141 | 
33 | O=C1Nc2cc(C(F)(F)F)ccc2C1(O)c1cc(Cl)cc(Cl)c1O (configuration not stated) | 108 | 
34 | O=c1[nH]c2cc(C(F)(F)F)ccc2n1-c1cc(Cl)ccc1O | 132 | 
35 | O=C1Nc2cc(C(F)(F)F)ccc2C1(O)c1cccc(Cl)c1O (configuration not stated) | 116 | 
36 | O=C1Nc2cc(C(F)(F)F)ccc2C1(O)c1ccccc1O (configuration not stated) | 90 | 
37 | O=C1Nc2ccc([N+](=O)[O-])cc2C1(O)c1cc(Cl)ccc1O (configuration not stated) | 78 | 
38 | O=C1Nc2cc(C(F)(F)F)ccc2C1(O)c1ccc(Cl)cc1O (configuration not stated) | 93 | 
39 | O=C1Nc2cc(C(F)(F)F)ccc2C1(O)c1cc(-c2ccccc2)ccc1O (configuration not stated) | 106 | 
40 | Nc1ccc(C2(O)C(=O)Nc3cc(C(F)(F)F)ccc32)c(O)c1 (configuration not stated) |  | Increase [7]: 92%
41 | O=C1Nc2cc(Cl)cc(Cl)c2C1(O)c1cc(Cl)ccc1O (configuration not stated) | 117 | 

From ChEMBL document CHEMBL1135575, “Synthesis and structure-activity relationships of 3-aryloxindoles: a new class of calcium-dependent, large conductance potassium (maxi-K) channel openers with neuroprotective properties” (J Med Chem, 2002)
